Our source for the Ki and Activity values is ChEMBL document CHEMBL1158478, “Synthesis and biological evaluation of guanidino compounds endowed with subnanomolar affinity as competitive inhibitors of maize polyamine oxidase” (J Med Chem, 2009).

Active and inactive are the calls of the source. The calls are words filed in the database; no cut-off is given here.

The target in one test is T1, Polyamine oxidase 1 (Zea mays, UniProt O64411).
T1 sequence (O64411 whole entry): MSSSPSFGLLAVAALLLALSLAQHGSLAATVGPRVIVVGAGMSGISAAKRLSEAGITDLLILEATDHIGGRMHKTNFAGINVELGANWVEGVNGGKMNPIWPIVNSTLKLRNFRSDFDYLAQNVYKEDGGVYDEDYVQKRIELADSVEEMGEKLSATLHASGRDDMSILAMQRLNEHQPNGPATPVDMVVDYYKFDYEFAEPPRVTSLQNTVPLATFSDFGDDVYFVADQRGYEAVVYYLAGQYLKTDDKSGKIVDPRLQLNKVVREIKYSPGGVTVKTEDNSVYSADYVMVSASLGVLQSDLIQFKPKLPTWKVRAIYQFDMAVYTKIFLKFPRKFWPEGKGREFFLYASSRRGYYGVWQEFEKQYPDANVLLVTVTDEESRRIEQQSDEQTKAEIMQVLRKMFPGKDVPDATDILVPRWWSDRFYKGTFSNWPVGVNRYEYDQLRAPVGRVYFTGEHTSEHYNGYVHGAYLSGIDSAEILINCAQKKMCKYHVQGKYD
As to the kind of experiment: Inhibition of maize PAO at pH 6.5 by spectrophotometry-based Dixon plot method. An outline of the steps:
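H₂O₂ was detected by peroxidase-coupled 4-aminoantipyrine/3,5-dichloro-2-hydroxybenzenesulfonate adduct at 515 nm. Ki was obtained by the Dixon method. Mean of three experiments, each in duplicate.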

The subject of test [1] is U373 MG. As to the kind of experiment: Cytostatic activity in human U373MG cells at 1 uM after 48 hrs by trypan blue assay. The class given is functional, cell-based. The following applies: U-373MG ATCC. The method in brief: (§1)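 Cells seeded in DMEM with 10% FBS at 2.5 × 10³ cells/well and allowed to adhere. They were then incubated with or without 1 μM compound for 0, 24, 48, 72 and 96 h. Trypan blue exclusion was used: unstained cells were counted twice in a Neubauer chamber, in duplicate, and reported as living cell number (×10⁷). At least three independent runs, with two-way ANOVA against control.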

The subject of test [2] is U373 MG. As to the kind of experiment: Cytostatic activity in human U373MG cells at 1 uM after 72 hrs by trypan blue assay. The class given is functional, cell-based. The following applies: U-373MG ATCC. The method in brief: as §1
For test [3], the system named is HeLa. As to the kind of experiment: Antiproliferative activity against human HeLa cells at 1 uM after 48 hrs by MTT assay. Type of test: functional, cell-based. The method in brief: (§2)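 Cells seeded at 2.5 × 10³ cells/well in DMEM with 10% FBS and allowed to adhere. They were then exposed to the test compound (0.1-10 μM) for 24, 48, 72 and 96 h. MTT reduction was read at 550 nm, and viability was taken as OD treated / OD untreated control × 100. At least three independent experiments, compared by two-way ANOVA.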
(Tetrazolium dyes change colour on reduction, which living cells bring about.)

Test [4] deals with U373 MG. As to the kind of experiment: Cytostatic activity in human U373MG cells at 1 uM after 96 hrs by trypan blue assay. The following applies: U-373MG ATCC. The class given is functional, cell-based. An outline of the steps:
as §1

Test [5] has as its system U-373MG ATCC. Description: Cytotoxicity against human U373MG cells at 10 uM after 24 to 96 hrs by MTT assay. The class given is functional, cell-based. An outline of the steps:
as §2

Test [6] deals with HeLa. As to the kind of experiment: Antiproliferative activity against human HeLa cells at 1 uM after 96 hrs by MTT assay. The class given is functional, cell-based. The method in brief: as §2
The subject of test [7] is HeLa. As to the kind of experiment: Antiproliferative activity against human HeLa cells at 1 uM after 72 hrs by MTT assay. Type of test: functional, cell-based. An outline of the steps:
as §2

In test [8] the test system is HeLa. Description: Cytostatic activity in human HeLa cells at 1 uM after 96 hrs by trypan blue assay. The class given is functional, cell-based. The method in brief: as §1
The test system of test [9] is U-373MG ATCC. Description: Antiproliferative activity against human U373MG cells at 1 uM after 48 hrs by MTT assay. The class given is functional, cell-based. The method in brief: as §2
Test [10] deals with HeLa. As to the kind of experiment: Cytotoxicity against human HeLa cells at 10 uM after 24 to 96 hrs by MTT assay. The class given is functional, cell-based. The method in brief: as §2
The test system of test [11] is HeLa. Description: Cytostatic activity in human HeLa cells at 1 uM after 72 hrs by trypan blue assay. The class given is functional, cell-based. An outline of the steps:
as §1

Test [12] relates to U-373MG ATCC. Description: Antiproliferative activity against human U373MG cells at 1 uM after 72 hrs by MTT assay. The class given is functional, cell-based. An outline of the steps: as §2
The test system of test [13] is HeLa. Description: Cytostatic activity in human HeLa cells at 1 uM after 48 hrs by trypan blue assay. The class given is functional, cell-based. The method in brief: as §1
In test [14] the test system is U-373MG ATCC. Description: Antiproliferative activity against human U373MG cells at 1 uM after 96 hrs by MTT assay. Type of test: functional, cell-based. An outline of the steps:
as §2

On Polyamine oxidase 1, `COc1cccc(CNC(N)=NCCCCCN)c1` displayed a Ki of 1150 nM.
Molecule `NC(N)=NCCCCCCCCNCCCCCCCCN=C(N)NCc1ccccc1` yielded a Ki on Polyamine oxidase 1 of 1 nM. Compared with the last molecule, the Ki is about 1200-fold lower.
Regarding `NCCCCCCCCN` [DIAMINOOCTANE], the Ki on Polyamine oxidase 1 came out at 300 nM.
As for `CC(C)=CCNC(=N)NCCCCCCN`, the Ki at Polyamine oxidase 1 was found to be 22 nM.
Turning to `C=CCNC(=N)NCCCCN`, affinity on Polyamine oxidase 1 was put at a Ki of 130 nM. Compared with the last molecule, the Ki is about 5.9-fold higher.
On the same count and under the same terms, next, `CC(C)=CCNC(=N)NCCCCCN`: 10 nM; `N=C(NCCCCCN)NCCC1CCCCC1`: 1720 nM.
With `CC(C)=CCNC(=N)NCCCCN`, at Polyamine oxidase 1, the Ki was 15 nM.
Same read-out and setting: next, `N=C(N)NCCCCCCCCNCCCCCCCCNC(=N)N` [IMINOCTADIENE]: 7.5 nM; `C=C(C)CCNC(N)=NCCCCCCCCNCCCCCCCCN=C(N)N`: 0.5 nM.
The same measure, in the same setting: the figure for `CC(C)=CCNC(N)=NCCCCCCCCNCCCCCCCCN=C(N)N` is 3 nM.
For `N=C(N)NCCCCCCCCNCCCCCCCCNC(=N)NCC1CC1`, the result with U373 MG [1], in the test on U373 MG [2], in the test on HeLa [3], in the test on U373 MG [4], in the test with U-373MG ATCC [5] and in the test with HeLa [6] was Active. Also, the result in the test with HeLa [7], in the test with HeLa [8], in the test with U-373MG ATCC [9], in the test on HeLa [10], in the test with HeLa [11] and with U-373MG ATCC [12] was Active. Moreover, the outcome with HeLa [13] and in the test with U-373MG ATCC [14] was Active. This molecule also had an inhibitory constant (Ki) on Polyamine oxidase 1 of 0.08 nM.
As to `N=C(N)NCCCCN` [AGMATINE], at Polyamine oxidase 1, the affinity corresponds to a Ki of 3000 nM.
The molecule `NCCCCN=C(N)Nc1ccc(F)cc1` gave a Ki at Polyamine oxidase 1 of 630 nM. Against the preceding molecule, the Ki is about 4.8-fold lower.
Still for that read-out and setting: next, `C#CCNC(=N)NCCCCN`: 250 nM; `CC(C)=CCNC(N)=NCCCCN=C(N)N`: 700 nM; `CC(C)=CCNC(N)=Nc1ccc(CN)cc1`: 18000 nM.
At Polyamine oxidase 1, `C#CCNC(N)=NCCCCCCCCNCCCCCCCCN=C(N)N` had a Ki of 0.7 nM. This Ki lies about 26000-fold lower than the previous one.
On the same count and under the same terms, the figure for `C/C=C/CNC(=N)NCCCCCCCCNCCCCCCCCNC(=N)N` is 1.1 nM; for `NCCCCCN=C(N)NCC1CC1` it is 2580 nM; for `CC(C)=CCN=C(N)NCCCCCCCCNCCCCCCCCN=C(N)NCC=C(C)C` it is 1.7 nM.
Turning to `CC(C)=CCN=C(N)NCCCCN=C(N)NCC=C(C)C`, on Polyamine oxidase 1, the Ki is 1500 nM.
The same measure, in the same setting: the figure for `CC(C)=CCNC(=N)NCCCNCCCN` is 1210 nM.
On Polyamine oxidase 1, `NCCCCCN=C(N)NC/C=C/c1ccccc1` returned an inhibition constant Ki of 1530 nM.

One may read the Ki as a dissociation constant, usually derived from enzyme kinetics or from competition with a known ligand.
